Measurements pooled from the literature.
Lines come from different studies, so protocols differ. pEC50, pIC50: −log10 of the molar value. Converted amounts (≈) assume the structure as drawn.

Structure (SMILES)	organism	assay	system	setting	quantity	result
O=C1C(O)=C([C@H]2CC[C@H](c3ccc(Cl)cc3)CC2)C(=O)c2ccccc21	Toxoplasma gondii	parasite growth		72 h, intracellular	pEC50	7.97
CCc1nc(N)nc(N)c1-c1ccc(Cl)cc1	Toxoplasma gondii	parasite growth	human Fibroblast	intracellular	pIC50	4.79
Cc1ccc(C(=O)ON=C2C=C(C(C)(C)C)C(=O)C(C(C)(C)C)=C2)cc1	Toxoplasma gondii	parasite growth, fluorescence		5 days, intracellular	pIC50	4.89
CCc1cc(Nc2cc(=O)n(CCCCO)c(=O)[nH]2)ccc1C	Lacticaseibacillus casei	microbial growth, agar dilution		48 h	MIC	32 µg/mL (≈ 101 µM)
Cc1nc2sccn2c1C(=O)N1CCN(CCn2cc(-c3ccc(C(C)(C)C)cc3)nn2)CC1	Mycolicibacterium smegmatis	microbial growth		72 h	pIC50	< 3.89
N=C(NCCCCCCNC(=N)NC(=N)Nc1ccc(Cl)cc1)NC(=N)Nc1ccc(Cl)cc1	Acanthamoeba castellanii	parasite growth, resazurin		96 h	pIC50	5.22
OC[C@H]1O[C@@H](n2ccc3c(O)ncnc32)[C@H](O)[C@@H]1O	Toxoplasma gondii	parasite growth	human Fibroblast	intracellular	pIC50	4.44
CC(C)(C)C1=CC(=NNC(=O)C2CCCCC2)C=C(C(C)(C)C)C1=O	Toxoplasma gondii	parasite growth, fluorescence		5 days, intracellular	pIC50	< 4.00
N#Cc1cc(-c2nc3ccccc3s2)c(=O)n(NS(=O)(=O)c2ccccc2)c1N	Human mastadenovirus B	plaque formation	HEp-2		IC50	110 µg/mL
O=c1[nH]c(NCc2ccc(Cl)c(Cl)c2)nc2ncn(CCCCCN3CCOCC3)c12	Lacticaseibacillus casei	microbial growth, agar dilution		48 h	MIC	16 µg/mL (≈ 34.4 µM)
C[C@@H](c1ncncc1F)[C@](O)(Cn1cncn1)c1ccc(F)cc1F	Acanthamoeba castellanii	parasite growth, resazurin		7 days	pIC50	4.66
COc1cc2[nH]c3cc(Oc4ccc(OC(F)(F)F)cc4)ccc3c(=O)c2cc1F	Toxoplasma gondii	parasite growth		72 h, intracellular	pEC50	9.20
